What is called CC50 is the concentration at which the toxic effect on the cells reaches its halfway point.

This is an account of results in article PMC10276036 (International Journal for Parasitology: Drugs and Drug …, 2023).

Data set [1] can be described thus: Cytotoxicity on murine cells. The format is cell-based. The note with it: mouse, J774A.1 macrophages. The method in brief: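 J774A.1 macrophages, maintained in DMEM + 10% FBS at 37 °C and 5% CO2, seeded at 10^4/well and left until fully adherent. Serial dilutions of test compound were then added in RPMI 1640 instead of DMEM, whose colour disturbs alamarBlue fluorescence. After 24 h at 37 °C and 5% CO2, alamarBlue fluorescence was read.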

The subject of data set [2] is amastigote stage of T. cruzi. As to the kind of experiment: Activity against amastigote stage. It is filed as cell-based, Trypanosoma cruzi. To be noted: CC50/IC50, murine macrophages vs amastigotes.
Data set [3] relates to epimastigotes of Trypanosoma cruzi (Y strain). In words: Activity against epimastigote stage. The note with it: CC50/IC50, murine macrophages vs epimastigotes. It is filed as cell-based. The essentials: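 Y-strain epimastigotes, maintained in LIT + 10% FBS at 26 °C, seeded at 10^5/well with serial dilutions of test compound and 10% alamarBlue. After 3 days (exponential growth), fluorescence was read and dying parasites were confirmed by microscopy. IC50 came from nonlinear regression. CC50 came from the J774A.1 alamarBlue assay, and SI = CC50/IC50.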

Compound `O=C(Cn1ccnc1[N+](=O)[O-])NCc1ccccc1` [BENZ, benznidazole] had a CC50 at 24 h in data set [1] of 399.9 ± 1.4 µM. The “Selectivity index against amastigote stage” value in data set [2] is reported as 149.8. For the same compound, the “Selectivity index (SI) against epimastigote stage” value in data set [3] is reported as 57.8.
